*1 amine or outer side, *2 acyl side, *3 side chain or, on linkers, in order; H or OH if unused. Where a SMILES comes first, the peptide text is derived from it. Side-chain parts run from the residue outwards. [ ]: non-standard residue; d: D form. The star is where a group is joined. X2 = O=C([C@@H]1Cc2c([nH]c3ccccc23)CN1CCN[*:1])[*:2]; X8 = O=C(CN(CCN[*:1])Cc1ccc([N+](=O)[O-])cc1)[*:2]; N(2-Aminoethyl)Gly = O=C(CN(CCN[*:3])[*:1])[*:2]; X7 = O=C(CN(CCN[*:1])CCc1c[nH]c2ccccc12)[*:2]; X4 = O=C([C@@H]1Cc2ccccc2CN1CCN[*:1])[*:2]; X9 = O=C(CN(CCN[*:1])Cc1ccnc2ccccc12)[*:2]; X6 = O=C(CN(CCN[*:1])CCc1ccccc1)[*:2]; X3 = O=C(CN(CCN[*:1])Cc1ccccc1)[*:2]; X1 = O=C(Cc1c[nH]c2ccccc12)*; 3Amb = NCc1cccc(C(=O)O)c1; PhAc = O=C(Cc1ccccc1)*; βAla = NCCC(=O)O
Experiments:
Homo sapiens = species: Homo sapiens; assay: Binding affinity to HLA-A2 in TAP-deficient HLA-A2+T2 cells assessed as fluorescence intensity relative to ELA
In short: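 T2 cells (TAP-deficient, HLA-A2+) loaded overnight at 37 °C in serum-free RPMI-1640 with 100 µM compound plus human β2-microglobulin (100 ng/mL). Washed, stained with HLA-A2 mAb HB54 or isotype control (30 min, 4 °C), then PE anti-mouse IgG (30 min); flow cytometry. RFI = specific MFI / control MFI. Value reported as […].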

T-cell [1] = assay: Stimulation of INFgamma production in CDM41 ELA1 T cells at 10 uM by flow cytometry; type: functional, Homo sapiens
In short: (§1)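 Melan-A/MART-1-specific CD8 clones. T2 cells are pulsed 1 h at 37 °C with 10 µM compound and washed. 2 × 10^5 of them are co-cultured with 10^5 clone cells in RPMI-1640/10% FCS with brefeldin A (10 µg/mL) for 6 h at 37 °C. Cells are fixed in 4% PFA, then saponin-permeabilized and stained with PE anti-IFN-γ (5 µg/mL, 30 min). Flow cytometry on 10^4 events gives the % IFN-γ+ cells and the MFI.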

T-cell [2] = assay: Stimulation of INFgamma production in M17.29 ELA1 T cells at 10 uM by flow cytometry; type: functional, Homo sapiens; in short: as §1
[3] = Stimulation of INFgamma production in MEL1.37 T cells at 10 uM by flow cytometry; type: functional, Homo sapiens; in short: as §1
T-cell [4] = assay: Stimulation of INFgamma production in M199.3.2 T cells at 10 uM by flow cytometry; type: functional, Homo sapiens; in short: as §1
T-cell [5] = assay: Stimulation of INFgamma production in M199.2.7 T cells at 10 uM by flow cytometry; type: functional, Homo sapiens; in short: as §1
T-cell [6] = assay: Stimulation of INFgamma production in M77.84 T cells at 10 uM by flow cytometry; type: functional, Homo sapiens; in short: as §1
T-cell [7] = assay: Stimulation of INFgamma production in 10C10 T cells at 10 uM by flow cytometry; type: functional, Homo sapiens; in short: as §1
T-cell [8] = assay: Stimulation of INFgamma production in MEL1.38 T cells at 10 uM by flow cytometry; type: functional, Homo sapiens
T-cell [9] = assay: Stimulation of INFgamma production in CDM41 T cells at 10 uM by flow cytometry; type: functional, Homo sapiens; in short: as §1
T-cell [10] = assay: Stimulation of INFgamma production in M17.29 T cells at 10 uM by flow cytometry; type: functional, Homo sapiens; in short: as §1

| SMILES | Ratio (Homo sapiens) | Activity [3] | Activity (T-cell [5]) | Activity (T-cell [6]) | also measured |
| --- | --- | --- | --- | --- | --- |
| CC(C)C[C@H](NC(=O)CCN)C(=O)N[C@@H](C)C(=O)NCCN(CC(=O)NCc1cccc(C(=O)N[C@@H](CC(C)C)C(=O)N[C@H](C(=O)N[C@H](C(=O)O)C(C)C)[C@@H](C)O)c1)C(=O)Cc1ccccc1 (PhAc-[N(2-Aminoethyl)Gly]([Ala-Leu-βAla])[3Amb]LTV-OH) | 0.54 | – | – | – | – |
| CC[C@H](C)[C@H](NC(=O)CNC(=O)[C@H](Cc1ccccc1)NC(=O)CNC(=O)[C@H](C)NC(=O)[C@H](CC(C)C)NC(=O)[C@@H](N)CCC(=O)O)C(=O)N[C@@H](CC(C)C)C(=O)N[C@H](C(=O)N[C@H](C(=O)O)C(C)C)[C@@H](C)O | – | 71% | 7% | 32% | Activity (T-cell [1]): 58%; Activity (T-cell [2]): 48%; Activity (T-cell [4]): 83% |
| CC(C)C[C@H](NC(=O)CCN)C(=O)N[C@@H](C)C(=O)NCCN(CC(=O)NCc1cccc(C(=O)N[C@@H](CC(C)C)C(=O)N[C@H](C(=O)N[C@H](C(=O)O)C(C)C)[C@@H](C)O)c1)Cc1ccc([N+](=O)[O-])cc1 (H-[βAla]LA[X8][3Amb]LTV-OH) | 0.86 | – | – | – | – |
| CC[C@H](C)[C@H](NC(=O)CNC(=O)CN(CCNC(=O)[C@H](C)NC(=O)[C@H](CC(C)C)NC(=O)CCN)Cc1ccccc1)C(=O)N[C@@H](CC(C)C)C(=O)N[C@H](C(=O)N[C@H](C(=O)O)C(C)C)[C@@H](C)O | 0.96 | – | – | – | – |
| CC[C@H](C)[C@H](NC(=O)CNC(=O)CN(CCNC(=O)[C@H](C)NC(=O)[C@H](CC(C)C)NC(=O)[C@@H](N)CCC(=O)O)Cc1ccccc1)C(=O)N[C@@H](CC(C)C)C(=O)N[C@H](C(=O)N[C@H](C(=O)O)C(C)C)[C@@H](C)O | 0.9 | – | – | – | – |
| CC[C@H](C)[C@H](NC(=O)CNC(=O)[C@H](Cc1ccc(O)cc1)NC(=O)CNC(=O)[C@H](C)NC(=O)[C@H](CC(C)C)NC(=O)[C@@H](N)CCC(=O)O)C(=O)N[C@@H](CC(C)C)C(=O)N[C@H](C(=O)N[C@H](C(=O)O)C(C)C)[C@@H](C)O | – | 84% | 0% | 4% | Activity (T-cell [1]): 63%; Activity (T-cell [2]): 32%; Activity (T-cell [7]): 0%; Activity (T-cell [4]): 78% |
| CC[C@H](C)[C@H](NC(=O)CNC(=O)CN(CCNC(=O)[C@H](C)NC(=O)[C@H](CC(C)C)NC(=O)[C@@H](N)CCC(=O)O)Cc1ccc(O)cc1)C(=O)N[C@@H](CC(C)C)C(=O)N[C@H](C(=O)N[C@H](C(=O)O)C(C)C)[C@@H](C)O | 0.83 | 0% | 0% | 0% | Activity (T-cell [1]): 46%; Activity (T-cell [2]): 0%; Activity (T-cell [7]): 0%; Activity (T-cell [4]): 0% |
| CC[C@H](C)[C@H](NCCNC(=O)[C@H](Cc1c[nH]c2ccccc12)NCCNC(=O)[C@H](C)NC(=O)[C@H](CC(C)C)NC(=O)[C@@H](N)CCC(=O)O)C(=O)N[C@@H](CC(C)C)C(=O)N[C@H](C(=O)N[C@H](C(=O)O)C(C)C)[C@@H](C)O | 1.61 | – | – | – | – |
| CC(C)C[C@H](NC(=O)CCN)C(=O)N[C@@H](C)C(=O)NCCN(CCc1ccccc1)CC(=O)NCc1cccc(C(=O)N[C@@H](CC(C)C)C(=O)N[C@H](C(=O)N[C@H](C(=O)O)C(C)C)[C@@H](C)O)c1 (H-[βAla]LA[X6][3Amb]LTV-OH) | 0.25 | – | – | – | – |
| CC[C@H](C)[C@H](NC(=O)CNC(=O)CN(CCNC(=O)[C@H](C)NC(=O)[C@H](CC(C)C)NC(=O)[C@@H](N)CCC(=O)O)Cc1ccc([N+](=O)[O-])cc1)C(=O)N[C@@H](CC(C)C)C(=O)N[C@H](C(=O)N[C@H](C(=O)O)C(C)C)[C@@H](C)O | 0.85 | 0% | 0% | 0% | Activity (T-cell [1]): 64%; Activity (T-cell [2]): 0%; Activity (T-cell [7]): 0%; Activity (T-cell [4]): 0% |
| CC[C@H](C)[C@H](NC(=O)CNC(=O)[C@H](Cc1c[nH]c2ccccc12)NC(=O)CNC(=O)[C@H](C)NC(=O)[C@H](CC(C)C)NC(=O)[C@@H](N)CCC(=O)O)C(=O)N[C@@H](CC(C)C)C(=O)N[C@H](C(=O)N[C@H](C(=O)O)C(C)C)[C@@H](C)O | – | 81% | 15% | 90% | Activity (T-cell [1]): 47%; Activity (T-cell [2]): 55%; Activity (T-cell [7]): 0%; Activity (T-cell [4]): 54% |
| CC[C@H](C)[C@H](NC(=O)CNC(=O)CN(CCNC(=O)[C@H](C)NC(=O)[C@H](CC(C)C)NC(=O)[C@@H](N)CCC(=O)O)Cc1cccc2ccccc12)C(=O)N[C@@H](CC(C)C)C(=O)N[C@H](C(=O)N[C@H](C(=O)O)C(C)C)[C@@H](C)O | 0.7 | – | – | – | – |
| CC[C@H](C)[C@H](NC(=O)CNC(=O)CN(CCNC(=O)[C@H](C)NC(=O)[C@H](CC(C)C)NC(=O)[C@@H](N)CCC(=O)O)Cc1ccnc2ccccc12)C(=O)N[C@@H](CC(C)C)C(=O)N[C@H](C(=O)N[C@H](C(=O)O)C(C)C)[C@@H](C)O | 0.79 | 3% | 0% | 0% | Activity (T-cell [1]): 69%; Activity (T-cell [2]): 0%; Activity (T-cell [7]): 0%; Activity (T-cell [4]): 0% |

Now from value to compound, other results behind:

| Ratio (Homo sapiens) | SMILES | Activity [3] | Activity (T-cell [5]) | Activity (T-cell [6]) | also measured |
| --- | --- | --- | --- | --- | --- |
| 1.31 | CC(C)C[C@H](NC(=O)CCN)C(=O)N[C@@H](C)C(=O)NCCN(CC(=O)NCc1cccc(C(=O)N[C@@H](CC(C)C)C(=O)N[C@H](C(=O)N[C@H](C(=O)O)C(C)C)[C@@H](C)O)c1)Cc1ccnc2ccccc12 (H-[βAla]LA[X9][3Amb]LTV-OH) | – | – | – | – |
| 1.71 | CC[C@H](C)[C@H](NCCNC(=O)[C@H](Cc1ccc(O)cc1)NCCNC(=O)[C@H](C)NC(=O)[C@H](CC(C)C)NC(=O)[C@@H](N)CCC(=O)O)C(=O)N[C@@H](CC(C)C)C(=O)N[C@H](C(=O)N[C@H](C(=O)O)C(C)C)[C@@H](C)O | – | – | – | – |
| 0.81 | CC(C)C[C@H](NC(=O)CCN)C(=O)N[C@@H](C)C(=O)NCCN1Cc2[nH]c3ccccc3c2C[C@H]1C(=O)NCc1cccc(C(=O)N[C@@H](CC(C)C)C(=O)N[C@H](C(=O)N[C@H](C(=O)O)C(C)C)[C@@H](C)O)c1 (H-[βAla]LA[X2][3Amb]LTV-OH) | – | – | – | – |
| 1.02 | CC(C)C[C@H](NC(=O)CCN)C(=O)N[C@@H](C)C(=O)NCCN(CC(=O)NCc1cccc(C(=O)N[C@@H](CC(C)C)C(=O)N[C@H](C(=O)N[C@H](C(=O)O)C(C)C)[C@@H](C)O)c1)C(=O)Cc1c[nH]c2ccccc12 (X1-[N(2-Aminoethyl)Gly]([Ala-Leu-βAla])[3Amb]LTV-OH) | 89% | 25% | 12% | Activity (T-cell [8]): 44%; Activity (T-cell [9]): 31%; Activity (T-cell [7]): 0%; Activity (T-cell [10]): 27% |
| 0.86 | CC(C)C[C@H](NC(=O)CCN)C(=O)N[C@@H](C)C(=O)NCCN(CCc1c[nH]c2ccccc12)CC(=O)NCc1cccc(C(=O)N[C@@H](CC(C)C)C(=O)N[C@H](C(=O)N[C@H](C(=O)O)C(C)C)[C@@H](C)O)c1 (H-[βAla]LA[X7][3Amb]LTV-OH) | – | – | – | – |
| 0.86 | CC[C@H](C)[C@H](NC(=O)CNC(=O)CN(CCNC(=O)[C@H](C)NC(=O)[C@H](CC(C)C)NC(=O)[C@@H](N)CCC(=O)O)CC1CCCCC1)C(=O)N[C@@H](CC(C)C)C(=O)N[C@H](C(=O)N[C@H](C(=O)O)C(C)C)[C@@H](C)O | – | – | – | – |
| 0.64 | CC(C)C[C@H](NC(=O)CCN)C(=O)N[C@@H](C)C(=O)NCCN1Cc2ccccc2C[C@H]1C(=O)NCc1cccc(C(=O)N[C@@H](CC(C)C)C(=O)N[C@H](C(=O)N[C@H](C(=O)O)C(C)C)[C@@H](C)O)c1 (H-[βAla]LA[X4][3Amb]LTV-OH) | – | – | – | – |
| 0.95 | CC(C)C[C@H](NC(=O)CCN)C(=O)N[C@@H](C)C(=O)NCCN(CC(=O)NCc1cccc(C(=O)N[C@@H](CC(C)C)C(=O)N[C@H](C(=O)N[C@H](C(=O)O)C(C)C)[C@@H](C)O)c1)Cc1ccccc1 (H-[βAla]LA[X3][3Amb]LTV-OH) | – | – | – | – |

Reference: ChEMBL document CHEMBL1142968, “Synthetic anticancer vaccine candidates: rational design of antigenic peptide mimetics that activate tumor-specific T-cells” (2007)
